Test results published in ChEMBL document CHEMBL1141264, “Cucurbitane-type triterpenoids from the fruits of Momordica charantia and their cancer chemopreventive effects” (J Nat Prod, 2007).

Columns and labels:
Raji [1] = assay: Inhibition of TPA-induced Epstein-Barr virus early antigen in Raji cells at 1000 mol ratio/TPA relative to control; values are per cent of control; settings: human gammaherpesvirus 4
[2] = Cytotoxicity against human Raji cells assessed as cell viability at 1000 mol ratio/TPA relative to control; format: cell-based; settings: read-out: Activity
Method in brief: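 Raji cells stimulated with TPA at 32 pmol (20 ng), taken as 100% positive control. Test compound added at mol ratio to TPA of 1000, 500, 100 or 10 (1000:1 = 32 nmol). EBV-EA induction expressed as % of positive control; Raji cell viability recorded as % at the 1000 ratio. IC50 as mol ratio to TPA inhibiting 50% of control.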

Raji [3] = assay: Inhibition of TPA-induced Epstein-Barr virus early antigen in Raji cells at 500 mol ratio/TPA relative to control; values are per cent of control; settings: human gammaherpesvirus 4
Mus musculus [4] = species on record: Mus musculus; assay: Inhibition of DMBA-induced carcinogenesis in mouse assessed as reduction in papilloma bearing mouse after 20 weeks; format: functional; design: scale not given: the % may be the effect or the level left
Method in brief: (§1)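 Mouse skin two-stage model, DMBA initiation and TPA promotion. Promotion with TPA 1.7 nmol; treated groups received 85 nmol test compound with each TPA application. Read-outs were % of mice bearing papillomas and mean papillomas per mouse, scored at 10 and 20 weeks. Papilloma numbers compared by Student's t-test.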

Mus musculus [5] = assay: Inhibition of peroxynitrite-induced carcinogenesis in po dosed mouse skin assessed as incidence of papilloma bearing mouse after 20 weeks; format: functional; design: scale not given: the % may be the effect or the level left
Method in brief: (§2)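 Mouse back shaved and initiated topically with peroxynitrite (PN) 390 nmol in 1 mM NaOH (0.1 mL). Test compound given orally at 0.0025% in drinking water from 1 week before to 1 week after initiation. From 1 week after initiation, TPA (1 μg, 1.7 nmol) in acetone applied twice weekly. 15 mice per group. Papilloma incidence and papillomas per mouse recorded weekly for 20 weeks; papillomas counted once about 1 mm × 1 mm. Student's t-test used.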

Mus musculus [6] = species on record: Mus musculus; assay: Inhibition of DMBA-induced carcinogenesis in mouse assessed as number of papillomas per mouse after 10 weeks; format: functional
Method in brief: as §1

Raji [7] = assay: Inhibition of TPA-induced Epstein-Barr virus early antigen in Raji cells at 100 mol ratio/TPA relative to control; values are per cent of control; settings: human gammaherpesvirus 4
Raji [8] = assay: Inhibition of TPA-induced Epstein-Barr virus early antigen in Raji cells at 10 mol ratio/TPA relative to control; values are per cent of control; settings: human gammaherpesvirus 4
Mus musculus [9] = species on record: Mus musculus; assay: Inhibition of DMBA-induced carcinogenesis in mouse assessed as reduction in papilloma bearing mouse after 10 weeks; format: functional; design: scale not given: the % may be the effect or the level left
Method in brief: as §1

[10] = Scavenging activity against NO generation in NOR1-induced cell culture; format: functional
Method in brief: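 Cultured-cell screen for scavenging of NO released by the NO donor NOR 1. Activity expressed as inhibitory ratio (IR) against NOR 1 action, with glycyrrhizin and carboxy-PTIO as reference compounds.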

Mus musculus [11] = species on record: Mus musculus; assay: Inhibition of DMBA-induced carcinogenesis in mouse assessed as number of papillomas per mouse after 20 weeks; format: functional
Method in brief: as §1

Mus musculus [12] = assay: Inhibition of peroxynitrite-induced carcinogenesis in po dosed mouse skin assessed as reduction in papilloma bearing animals after 20 weeks; format: functional
Method in brief: as §2

For `CO[C@@H]1O[C@]23C=C[C@@H]4[C@@]1(CC[C@]1(C)[C@@H]([C@H](C)C/C=C/C(C)(C)OC)CC[C@@]41C)[C@@H]2CC[C@H](O)C3(C)C`, the level, % of control (Raji [1]) was 0%, the viability at 1000 mol ratio/TPA [2] was 70% and the level, % of control (Raji [3]) was 19%. It also gave an Activity (Mus musculus [4]) of 80%, an Activity (Mus musculus [5]) of 80% and an Activity (Mus musculus [6]) of 2.1. For the same compound, the level, % of control (Raji [7]) was 42.4%, the level, % of control (Raji [8]) was 83.9% and the Activity (Mus musculus [9]) was 33%. It also gave an inhibitory ratio (IR) against NOR 1 action [10] of 1.9, an Activity (Mus musculus [11]) of 3.9 and an Activity (Mus musculus [12]) of 4.5.
